Results published in ChEMBL document CHEMBL3351281, “1,3,4-Oxadiazole-containing histone deacetylase inhibitors: anticancer activities in cancer cells” (J Med Chem, 2014).
The source made the active and inactive calls. The rule behind the calls is not given here.

Experiments:
[1] = molecular target: T1, Protein deacetylase HDAC6 (Homo sapiens, UniProt Q9UBN7); test: Inhibition of human recombinant HDAC6 pre-incubated at room temperature for 15 min before substrate addition by fluorimetric assay
T1 sequence (Q9UBN7 whole entry): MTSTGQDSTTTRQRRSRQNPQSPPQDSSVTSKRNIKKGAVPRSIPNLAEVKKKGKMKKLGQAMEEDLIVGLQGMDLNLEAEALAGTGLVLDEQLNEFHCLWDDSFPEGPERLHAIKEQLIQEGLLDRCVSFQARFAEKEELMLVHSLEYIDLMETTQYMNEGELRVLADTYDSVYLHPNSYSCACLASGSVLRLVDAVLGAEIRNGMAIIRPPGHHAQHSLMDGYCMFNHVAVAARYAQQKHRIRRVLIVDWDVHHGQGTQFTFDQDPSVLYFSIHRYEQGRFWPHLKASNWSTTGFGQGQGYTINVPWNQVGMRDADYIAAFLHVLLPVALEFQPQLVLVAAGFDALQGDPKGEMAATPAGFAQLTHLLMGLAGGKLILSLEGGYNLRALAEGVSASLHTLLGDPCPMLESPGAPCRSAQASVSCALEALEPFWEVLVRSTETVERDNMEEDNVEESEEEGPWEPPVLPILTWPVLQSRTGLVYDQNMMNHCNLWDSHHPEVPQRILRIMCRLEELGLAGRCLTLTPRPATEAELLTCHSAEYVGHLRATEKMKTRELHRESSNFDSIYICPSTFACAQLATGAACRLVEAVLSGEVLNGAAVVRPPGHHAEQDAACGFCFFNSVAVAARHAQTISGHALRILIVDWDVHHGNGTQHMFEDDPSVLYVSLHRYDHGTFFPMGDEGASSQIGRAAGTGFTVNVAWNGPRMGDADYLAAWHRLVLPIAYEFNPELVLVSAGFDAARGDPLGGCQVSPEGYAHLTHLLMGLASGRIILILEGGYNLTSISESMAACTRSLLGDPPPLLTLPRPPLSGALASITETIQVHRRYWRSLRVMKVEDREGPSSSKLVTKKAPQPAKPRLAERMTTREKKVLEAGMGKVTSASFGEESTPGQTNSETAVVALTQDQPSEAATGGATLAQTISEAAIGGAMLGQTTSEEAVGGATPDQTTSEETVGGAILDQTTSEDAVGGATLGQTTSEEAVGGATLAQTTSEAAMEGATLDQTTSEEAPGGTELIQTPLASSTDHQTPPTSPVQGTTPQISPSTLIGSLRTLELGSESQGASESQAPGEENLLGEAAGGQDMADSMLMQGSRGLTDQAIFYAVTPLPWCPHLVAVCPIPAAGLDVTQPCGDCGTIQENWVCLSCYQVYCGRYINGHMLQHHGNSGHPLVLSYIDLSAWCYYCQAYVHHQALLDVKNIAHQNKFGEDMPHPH

Histone deacetylase 4 = Histone deacetylase 4 (Homo sapiens, UniProt P56524); test: Inhibition of human recombinant HDAC4 using non-histone trifluoroacetyl lysine substrate pre-incubated at room temperature for 15 mins before substrate addition by fluorimetric assay
Chain of Histone deacetylase 4 (P56524 whole entry): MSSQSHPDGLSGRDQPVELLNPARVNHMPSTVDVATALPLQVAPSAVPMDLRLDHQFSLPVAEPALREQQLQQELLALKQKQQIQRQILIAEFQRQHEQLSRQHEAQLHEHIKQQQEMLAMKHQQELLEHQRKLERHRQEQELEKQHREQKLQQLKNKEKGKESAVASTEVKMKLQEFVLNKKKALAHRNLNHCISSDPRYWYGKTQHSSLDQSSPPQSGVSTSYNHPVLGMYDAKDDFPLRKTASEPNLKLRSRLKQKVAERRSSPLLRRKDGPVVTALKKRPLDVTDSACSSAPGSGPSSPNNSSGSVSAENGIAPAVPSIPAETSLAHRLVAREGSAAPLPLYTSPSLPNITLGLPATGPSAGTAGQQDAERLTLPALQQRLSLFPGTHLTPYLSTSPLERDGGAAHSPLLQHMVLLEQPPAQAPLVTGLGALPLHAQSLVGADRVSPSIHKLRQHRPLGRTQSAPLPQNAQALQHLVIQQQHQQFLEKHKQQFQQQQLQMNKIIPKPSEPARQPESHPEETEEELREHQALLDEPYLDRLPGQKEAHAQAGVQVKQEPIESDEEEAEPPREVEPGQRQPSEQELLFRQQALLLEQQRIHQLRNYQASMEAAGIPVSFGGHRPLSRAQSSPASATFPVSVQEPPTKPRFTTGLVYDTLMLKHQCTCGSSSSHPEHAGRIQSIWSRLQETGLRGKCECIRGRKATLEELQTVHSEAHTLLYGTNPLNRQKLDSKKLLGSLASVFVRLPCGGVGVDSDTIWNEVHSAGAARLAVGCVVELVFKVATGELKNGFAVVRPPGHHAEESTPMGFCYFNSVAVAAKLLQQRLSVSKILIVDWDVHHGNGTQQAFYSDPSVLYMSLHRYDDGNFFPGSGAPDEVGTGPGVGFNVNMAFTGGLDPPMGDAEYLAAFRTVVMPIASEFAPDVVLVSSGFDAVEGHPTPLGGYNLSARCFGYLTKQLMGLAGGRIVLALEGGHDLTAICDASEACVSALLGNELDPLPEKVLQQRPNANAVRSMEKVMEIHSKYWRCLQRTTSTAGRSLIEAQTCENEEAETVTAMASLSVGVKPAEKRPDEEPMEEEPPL

Histone deacetylase 1 = Histone deacetylase 1 (Homo sapiens, UniProt Q13547); test: Inhibition of human recombinant HDAC1 using histone H3 substrate pre-incubated at room temperature for 15 mins before substrate addition by fluorimetric assay
Chain of Histone deacetylase 1 (Q13547 whole entry): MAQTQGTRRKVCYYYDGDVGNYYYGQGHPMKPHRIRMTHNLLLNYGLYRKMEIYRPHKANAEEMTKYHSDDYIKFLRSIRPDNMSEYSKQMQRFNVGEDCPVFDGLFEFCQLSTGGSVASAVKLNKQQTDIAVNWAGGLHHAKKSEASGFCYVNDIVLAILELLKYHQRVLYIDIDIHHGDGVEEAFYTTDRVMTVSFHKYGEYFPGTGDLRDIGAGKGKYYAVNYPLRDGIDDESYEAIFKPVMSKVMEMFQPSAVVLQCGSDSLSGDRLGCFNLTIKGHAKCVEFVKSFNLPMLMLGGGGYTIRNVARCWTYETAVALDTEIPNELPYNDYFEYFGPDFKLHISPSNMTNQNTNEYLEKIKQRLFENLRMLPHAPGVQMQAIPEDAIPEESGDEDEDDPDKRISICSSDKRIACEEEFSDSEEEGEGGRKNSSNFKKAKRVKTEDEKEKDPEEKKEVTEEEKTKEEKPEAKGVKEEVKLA

U-937 [2] = test: Induction of granulocytic differentiation in human U937 cells assessed as increase in CD11c expression after 48 hrs by FACS method; assay type: functional, cell-based
Summary of the method: (§1)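 Granulocytic differentiation in U937 cells at 0.1, 1, 5, 10 and 25 μM for 24 and 48 h, with reference drugs at 5 μM as positive controls. Read-out was the percentage of CD11c-positive, propidium iodide-negative cells.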

U-937 [3] = test: Induction of cell cycle arrest in human U937 cells assessed as accumulation at S phase at 5 uM after 48 hrs by propidium iodide staining based FACS method; assay type: functional
Summary of the method: (§2)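 U937 cells treated at 0.1, 1, 5, 10 and 25 μM for 24 and 48 h, with reference drugs at 5 μM as positive controls. Cell-cycle distribution measured, with accumulation in S phase scored.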

U-937 [4] = test: Induction of apoptosis in human U937 cells assessed as accumulation at pre-G1 phase at 5 uM after 48 hrs by propidium iodide staining based FACS method; assay type: functional
Summary of the method: (§3)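 U937 cells exposed to 0.1, 1, 5, 10 and 25 μM for 24 and 48 h. Reference drugs at 5 μM served as positive controls. Apoptosis taken as the percentage of cells in the pre-G1 peak.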

M14 = test: Antiproliferative activity against human M14 cells after 48 hrs by MTT assay; assay type: functional, cell-based; conditions: M14, 48 h
Summary of the method: (§4)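 Solid tumour cells grown in RPMI with 10% fetal calf serum and penicillin. Exponentially growing cells seeded in sextuplicate in 96-well plates (3 × 10³ cells/well), treated 24 h later at 1 to 50 μM for 48 h. Viability read by MTT.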

U-937 [5] = test: Induction of cell cycle arrest in human U937 cells assessed as accumulation at S phase at 1 uM after 48 hrs by propidium iodide staining based FACS method; assay type: functional; summary of the method: as §2
[6] = Antiproliferative activity against human HCT116 cells after 48 hrs by MTT assay; assay type: functional, cell-based; conditions: HCT-116, 48 h; summary of the method: as §4
A549 = test: Antiproliferative activity against human A549 cells after 48 hrs by MTT assay; assay type: functional, cell-based; conditions: A549, 48 h; summary of the method: as §4
cells = assay type: functional; conditions: Homo sapiens, U-937, 24 h
U-937 [7] = test: Induction of granulocytic differentiation in human U937 cells assessed as increase in CD11c expression at 5 uM after 48 hrs by FACS method; assay type: functional; summary of the method: as §1
HEL = test: Antiproliferative activity against human HEL cells after 48 hrs by Cell Titer GLo Assay; assay type: functional, cell-based
Summary of the method: (§5)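 AML cells grown in RPMI with 10% fetal calf serum, antibiotics, amphotericin-B, 10 mM HEPES and 2 mM glutamine, kept at 200 000 cells/mL. Exponentially growing cells seeded in duplicate in 6-well plates (2 × 10⁵ cells/well), treated 24 h later at 1 to 50 μM for 48 h. Viability by Cell Titer GLo.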

U-937 [8] = test: Induction of cell cycle arrest in human U937 cells assessed as accumulation at S phase at 0.1 to 25 uM after 48 hrs by propidium iodide staining based FACS method; assay type: functional; summary of the method: as §2
[9] = Antiproliferative activity against human SANTO cells after 48 hrs by MTT assay; assay type: functional, cell-based; summary of the method: as §4
MDA-MB-468 = test: Antiproliferative activity against human MDA-MB-468 cells after 48 hrs by MTT assay; assay type: functional, cell-based; conditions: MDA-MB-468, 48 h; summary of the method: as §4
U-937 [10] = test: Induction of apoptosis in human U937 cells assessed as accumulation at pre-G1 phase after 48 hrs by propidium iodide staining based FACS method; assay type: functional, cell-based; summary of the method: as §3
SW-620 = test: Antiproliferative activity against human SW620 cells after 48 hrs by MTT assay; assay type: functional, cell-based; conditions: SW-620, 48 h; summary of the method: as §4
[11] = Antiproliferative activity against human HL60 cells after 48 hrs by Cell Titer GLo Assay; assay type: functional, cell-based; conditions: HL-60, 48 h; summary of the method: as §5
MOLM-13 = test: Antiproliferative activity against human MOLM13 cells after 48 hrs by Cell Titer GLo Assay; assay type: functional, cell-based; conditions: MOLM-13, 48 h; summary of the method: as §5
U2OS = test: Antiproliferative activity against human U2OS cells after 48 hrs by MTT assay; assay type: functional, cell-based; summary of the method: as §4
HCC1937 = test: Antiproliferative activity against human HCC1937 cells after 48 hrs by MTT assay; assay type: functional, cell-based; conditions: HCC1937, 48 h; summary of the method: as §4
[12] = Antiproliferative activity against human U937 cells after 48 hrs by Cell Titer GLo Assay; assay type: functional, cell-based; conditions: U-937, 48 h; summary of the method: as §5
[13] = Antiproliferative activity against human KG1 cells after 48 hrs by Cell Titer GLo Assay; assay type: functional, cell-based; conditions: KG-1, 48 h; summary of the method: as §5
U-937 [14] = test: Induction of apoptosis in human U937 cells assessed as accumulation at pre-G1 phase at 25 uM after 48 hrs by propidium iodide staining based FACS method; assay type: functional; summary of the method: as §3
U-937 [15] = conditions: Homo sapiens, at 2.5 µM

O=C(NO)c1ccc(-c2nnc(Cc3cccc4ccccc34)o2)cc1
IC50 [1]: 4.1 µM | IC50 (Histone deacetylase 4): > 20 µM | IC50 (Histone deacetylase 1): 9.9 µM

O=C(/C=C/c1ccc(-c2nnc(Cc3cccc4ccccc34)o2)cc1)NO
IC50 [1]: 0.06 µM | IC50 (Histone deacetylase 4): > 20 µM | IC50 (Histone deacetylase 1): 0.8 µM

Nc1ccccc1NC(=O)/C=C/c1ccc(-c2nnc(Cc3cccc4ccccc34)o2)cc1
IC50 [1]: > 20 µM | IC50 (Histone deacetylase 4): > 20 µM | Activity (U-937 [2]): Dose-dependent effect | IC50 (Histone deacetylase 1): 1 µM

O=C(CCCCCCC(=O)Nc1ccccc1)NO [VORINOSTAT]
Activity (U-937 [3]): Active | Activity (U-937 [4]): 48%

Nc1ccccc1NC(=O)/C=C/c1ccc(Cc2nnc(Cc3cccc4ccccc34)o2)cc1
IC50 [1]: > 20 µM | IC50 (Histone deacetylase 4): > 20 µM | IC50 (Histone deacetylase 1): 4.1 µM

Nc1ccccc1NC(=O)c1ccc(-c2nnc(Cc3cccc4ccccc34)o2)cc1
IC50 [1]: 16.1 µM | IC50 (Histone deacetylase 4): > 20 µM | Activity (U-937 [2]): Dose-dependent effect | IC50 (Histone deacetylase 1): 0.3 µM

Nc1ccccc1NC(=O)/C=C/c1ccc(-c2nnc(Cc3c[nH]c4ccccc34)o2)cc1
IC50 [1]: > 20 µM | IC50 (Histone deacetylase 4): > 20 µM | IC50 (Histone deacetylase 1): 1.5 µM

Nc1ccccc1NC(=O)c1ccc(Cc2nnc(Cc3cccc4ccccc34)o2)cc1
IC50 (M14): 43.3 µM | Activity (U-937 [5]): Active | IC50 [1]: 8.9 µM | IC50 (Histone deacetylase 4): > 20 µM | IC50 [6]: 24.7 µM | IC50 (A549): 23.6 µM | inhibition at 2.5 µM (cells): 75% | Activity (U-937 [7]): 45% | IC50 (HEL): 2 µM | Activity (U-937 [8]): Active | IC50 [9]: 17.4 µM | IC50 (MDA-MB-468): 19.6 µM | Activity (U-937 [10]): Dose-dependent effect | Activity (U-937 [2]): Dose-dependent effect | IC50 (SW-620): 6.7 µM | IC50 [11]: 2.8 µM | IC50 (MOLM-13): 1.6 µM | IC50 (U2OS): 20.4 µM | IC50 (HCC1937): 29.8 µM | IC50 [12]: 1.8 µM | IC50 (Histone deacetylase 1): 0.2 µM | IC50 [13]: 1.8 µM

Nc1ccccc1NC(=O)/C=C/c1ccc(-c2nnc(Cc3ccc4ccccc4c3)o2)cc1
IC50 [1]: > 20 µM | IC50 (Histone deacetylase 4): > 20 µM | IC50 (Histone deacetylase 1): 2.4 µM

O=C(NO)c1ccc(Cc2nnc(Cc3cccc4ccccc34)o2)cc1
IC50 [1]: 1.2 µM | IC50 (Histone deacetylase 4): 7.8 µM | Activity (U-937 [8]): Active | Activity (U-937 [10]): Dose-dependent effect | IC50 (Histone deacetylase 1): 0.2 µM

O=C(/C=C/c1ccc(-c2nnc(Cc3c[nH]c4ccccc34)o2)cc1)NO
IC50 [1]: 0.03 µM | IC50 (Histone deacetylase 4): 15.2 µM | IC50 (Histone deacetylase 1): 0.6 µM

O=C(/C=C/c1ccc(Cc2nnc(Cc3cccc4ccccc34)o2)cc1)NO
IC50 (M14): 45 µM | IC50 [1]: 0.03 µM | IC50 (Histone deacetylase 4): > 20 µM | IC50 [6]: 21.3 µM | IC50 (A549): 29.5 µM | IC50 (HEL): 4.1 µM | IC50 [9]: 24 µM | IC50 (MDA-MB-468): 18.4 µM | Activity (U-937 [10]): Dose-dependent effect | Activity (U-937 [2]): Dose-dependent effect | Activity (U-937 [14]): 74% | IC50 (SW-620): 5.1 µM | Activity (U-937 [4]): 58% | IC50 [11]: 6 µM | IC50 (MOLM-13): 2.2 µM | IC50 (U2OS): 50 µM | inhibition (U-937 [15]): Active | IC50 (HCC1937): 33.6 µM | IC50 [12]: 7.8 µM | IC50 (Histone deacetylase 1): 0.2 µM | IC50 [13]: 2.6 µM

Nc1ccccc1NC(=O)c1ccc(CNC(=O)OCc2cccnc2)cc1 [ENTINOSTAT]
Activity (U-937 [7]): 47%
